The data set is described as follows: Toxicity liver stage against HepG2, at 10uM. It counts as cell-based. The conditions noted are these: human, HepG2-A16-CD81EGFP cells; read-out: INHIBITION
Further details: test concentration 10 uM, cell line HepG2-A16-CD81EGFP. In outline: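 Uninfected HepG2-A16-CD81EGFP cells, 3 × 10^3 per well, 1536-well, plated on prespotted compound at 10 μM final, parasite-free screening media added to match infected plates; puromycin 10 μM positive, DMSO 0.5% negative; run in parallel with 48 h PbLuc assay at 37 °C, 5% CO2; viability by CellTiter-Glo luminescence, normalized to controls.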

As for `CCN(CC)Cc1nc(Cc2cccc(C(F)(F)F)c2)no1`, the cytotoxicity at 10 µM amounted to 9.76%.

Take `Cc1ccc(-c2ccc(C3CNCCO3)nc2)cc1` (configuration not stated): the cytotoxicity at 10 µM is -5.3%.

Consider `CCOc1ccccc1C(=O)NCCC(O)c1ccoc1` (configuration not stated), for which the cytotoxicity at 10 µM was -16.4%.

As for `Cn1cnc2nc3n(c2c1=O)CCC3`, the cytotoxicity at 10 µM is -0.409%.

As for `Cc1cccc(CC(=O)N2CCCCC2CN)c1` (configuration not stated), the cytotoxicity at 10 µM was 5.68%.

Turning to `COc1ccc(CN2CC[C@@H](N)[C@@H](OC)C2)cc1Cn1cncn1`, the cytotoxicity at 10 µM was -3.7%.

In the case of `CS(=O)(=O)Cc1ccc(Cl)cc1NCc1ccccc1F`, the cytotoxicity at 10 µM was determined as 6.8%.

`Cc1cccc(C(=O)N2CCCn3c(CN4CCCCC4)nnc3C2)c1`: the cytotoxicity at 10 µM is -84%.

As for `COCCN1CCN(C(=O)c2ccncc2F)Cc2cccnc21`, the cytotoxicity at 10 µM is 10%.

`Cc1cnc(NS(=O)(=O)c2cccc(C#N)c2)s1`: the cytotoxicity at 10 µM is 15%.

`Cc1n[nH]cc1C(=O)N1CCCC1c1cc[nH]n1` (configuration not stated): the cytotoxicity at 10 µM was -23.1%.

As for `COCC(=O)NCc1cccc(Br)c1`, the cytotoxicity at 10 µM was -4.2%.

Turning to `O=C(N[C@@H]1CN(Cc2c[nH]nc2-c2ccccc2)C[C@H]1O)c1cc[nH]n1`, the cytotoxicity at 10 µM is 2.8%.

For the compound `CCN1CCC(CC(=O)N2CCc3sc(C(=O)N(C)C)cc3C2)CC1`, the cytotoxicity at 10 µM was -21.1%.

`CN(C)CCN1C[C@@H]2CN(S(=O)(=O)c3cccs3)C[C@@H]2C1=O`: the cytotoxicity at 10 µM came out at 0.0221%.

As to `COCCN1C[C@@H]2CC[C@H]1CN(C(=O)CCc1c(C)nn(C)c1C)C2`, the cytotoxicity at 10 µM is -8.6%.

With `COc1ncccc1C(=O)N1CCCC1c1nc(-c2ccccc2)no1` (configuration not stated), the cytotoxicity at 10 µM was 1.75%.

In the case of `Cc1ccc(C(=O)NS(=O)(=O)c2ccccc2F)c(=O)[nH]1`, the cytotoxicity at 10 µM is -5.53%.

Turning to `CO[C@H]1CCN(c2ncc(F)cn2)[C@@H]2CN(Cc3ccco3)C[C@H]12`, the cytotoxicity at 10 µM was determined as 13.5%.

For `CCNC(=O)N1CCC(OC)c2ccccc2N(CC(=O)NC)C(=O)C1` (configuration not stated), the cytotoxicity at 10 µM came to 5.5%.

With `Cc1ccsc1CN(CCN(C)C)C(=O)c1ccccc1C#N`, the cytotoxicity at 10 µM is -119%.

As for `Cc1nc2cc(=O)[nH]n2c(C)c1CNC(=O)c1cnn(C(C)(C)C)c1`, the cytotoxicity at 10 µM was -4.01%.

Consider `Cc1ccc(C(=O)N(Cc2ccc(F)cc2)C2CC2)c(=O)[nH]1`, for which the cytotoxicity at 10 µM is -1.4%.

In the case of `CC(=O)N1CCC[C@H]1C(=O)N(C)CCCOc1ccccc1`, the cytotoxicity at 10 µM is -1.18%.

`CC(=O)N(Cc1ncc(C)o1)C1CCN(Cc2cccc(C#N)c2)C1` (configuration not stated): the cytotoxicity at 10 µM turned out to be 1.63%.

Regarding `CCSCCNC(=O)Nc1cc(C(=O)N2CCOCC2)ccc1Cl`, the cytotoxicity at 10 µM was -55.2%.

Consider `COCC1CN(c2ncc(F)cn2)Cc2cnn(C)c21` (configuration not stated), for which the cytotoxicity at 10 µM is 4.02%.

As to `COc1ccc(S(=O)(=O)Cc2noc(CC(C)C)n2)cc1`, the cytotoxicity at 10 µM was determined as 5.52%.

Consider `O=S1(=O)CCCN1Cc1coc(-c2ccc(C(F)(F)F)cc2)n1`, for which the cytotoxicity at 10 µM is -2.04%.

As for `CC(C)Nc1nc(N2CCCC2)nc2c1CN(C)CC2`, the cytotoxicity at 10 µM is -0.376%.

As for `CCCc1nc(C(=O)N(C)Cc2cc(CC)no2)cs1`, the cytotoxicity at 10 µM is 6.75%.

Take `Cn1ncc2c1CCCC2NCc1cccc(C(F)(F)F)c1` (configuration not stated): the cytotoxicity at 10 µM was -8.25%.

In the case of `Cn1nc(C#N)c2c1CN(C(=O)c1cccnc1)CCC2`, the cytotoxicity at 10 µM worked out at 2.22%.

Consider `CCCN1CCCN(c2ccc(-n3ccc(C)n3)nn2)CC1`, for which the cytotoxicity at 10 µM is -1.2%.

Turning to `Cn1c(=O)n(C)c2nc(Cl)c(CC(=O)c3ccc(F)cc3)n2c1=O`, the cytotoxicity at 10 µM turned out to be 6.28%.

As for `CCNc1ncc(C(=O)NC2CCC(n3cnnc3)CC2)cn1` (configuration not stated), the cytotoxicity at 10 µM came to 9.45%.

Turning to `O=C(Cn1cccn1)N1CCC(Oc2ccc(C(F)(F)F)cn2)CC1`, the cytotoxicity at 10 µM stood at 8.77%.

For the compound `CN(C)S(=O)(=O)N1CCCC(c2ccncn2)C1` (configuration not stated), the cytotoxicity at 10 µM is -15.3%.

As to `Cc1nnc(NCc2cccc(OCc3ccccn3)c2)c(C#N)c1C`, the cytotoxicity at 10 µM was determined as 5.93%.

Regarding `O=C(CSC1=NS(=O)(=O)c2cc(Cl)ccc2N1)c1ccccc1`, the cytotoxicity at 10 µM was found to be 13.6%.

In the case of `CCOc1ccc(CC(CNC(=O)c2ccco2)C(N)=O)cc1` (configuration not stated), the cytotoxicity at 10 µM came to 8.26%.

In the case of `Cc1nc(-c2ccsc2)sc1C(=O)N1CCn2c(C)nnc2C1`, the cytotoxicity at 10 µM was -3.29%.

With `CCc1nc(CN2CCCN(C(=O)c3c(C)noc3C)CC2)cs1`, the cytotoxicity at 10 µM amounted to 1.74%.

For `CCCc1nnc(NCCc2noc(C3CCC3)n2)o1`, the cytotoxicity at 10 µM was -8.22%.

Regarding `COc1ccc(S(N)(=O)=O)cc1C(=O)N(C)Cc1cc(C)on1`, the cytotoxicity at 10 µM was -4.3%.

Take `O=C(N[C@@H]1CN(Cc2ccc(F)cc2)C[C@H]1O)c1cscn1`: the cytotoxicity at 10 µM was -11.7%.

On to `O=C(CCC1CCCO1)N1CCc2nc(-c3cnccn3)nc(O)c2C1` (configuration not stated), for which the cytotoxicity at 10 µM is -20.3%.

Regarding `Cc1ccc(C(=O)N2CCSCC2)cc1NC(=O)Cn1cncn1`, the cytotoxicity at 10 µM was -11.1%.

As to `CN(C)C(=O)c1cccc(CN2CCN(CCO)CC2)c1`, the cytotoxicity at 10 µM was -28.6%.

Regarding `CC(C)CNC(=O)N1CCC2(CCCO2)C1` (configuration not stated), the cytotoxicity at 10 µM came to 12.9%.

For the compound `CCCNC(=O)c1ccc2c(c1)C(=O)N(CC(C)C)C2=O`, the cytotoxicity at 10 µM is -10.2%.

As for `O=C(NC1CC1)[C@@]12CCO[C@@H]1CCN(Cc1ccc3c(c1)OCO3)C2`, the cytotoxicity at 10 µM was -2.87%.

Turning to `COc1cc(CNC2CCCN(c3ncccn3)C2)cc2c1OCO2` (configuration not stated), the cytotoxicity at 10 µM stood at 6.26%.

As to `Cc1c(C(=O)NC(C)CC(=O)c2cccs2)cnn1C` (configuration not stated), the cytotoxicity at 10 µM was -8.71%.

On to `CN(C)CCN(C)C(=O)c1cn(CC2CCCCC2)nn1`, for which the cytotoxicity at 10 µM was -3.61%.

Turning to `Cc1ccc(N2CC[C@H]3O[C@@H](C(=O)N4CCCO4)CC[C@H]32)nn1`, the cytotoxicity at 10 µM was determined as 0.908%.

With `CCS(=O)(=O)N1CCC2(CC1)CC[C@@]1(C(=O)NC)CN(C(C)=O)C[C@@H]21`, the cytotoxicity at 10 µM worked out at 6.1%.

Regarding `CSc1nc2ccsc2c(=O)n1CC(=O)NC1CCCCC1`, the cytotoxicity at 10 µM is 4.45%.

Regarding `COc1ccc(Cc2ncc3c(n2)CN(C(=O)CCO)C3)cc1`, the cytotoxicity at 10 µM was 2.37%.

As to `CC(C)CC(NCc1cscn1)c1ccccn1` (configuration not stated), the cytotoxicity at 10 µM turned out to be 2.5%.

Consider `CC(=O)N1CCC(NC(=O)N2CCCC2c2ccsc2)CC1` (configuration not stated), for which the cytotoxicity at 10 µM worked out at 0.421%.

On to `CN1C(=O)C(c2cccnc2)CC12CCN(CCO)CC2` (configuration not stated), for which the cytotoxicity at 10 µM came out at 3.55%.

In the case of `COc1cccc(C(=O)N2CCN(C(=O)CCCn3ccnc3)CC2)c1`, the cytotoxicity at 10 µM was 3.82%.

For the compound `Cc1cc(C(F)(F)F)c2c(=O)n(Cc3ccon3)n(C)c2n1`, the cytotoxicity at 10 µM worked out at 5.85%.

Turning to `O=C(c1cc[nH]n1)N1CCc2ncnc(NCc3ccccn3)c2CC1`, the cytotoxicity at 10 µM is -10.5%.

Consider `CCC(C)(C)C(=O)Nc1ccc2ccn(CC(=O)NC)c2c1`, for which the cytotoxicity at 10 µM was determined as 4.19%.

Consider `Cc1ccc(-c2cccc(CC3(C(=O)O)CCOCC3)c2)c(C)c1`, for which the cytotoxicity at 10 µM was -29.8%.

Turning to `CC(Nc1c(F)cc(C#N)cc1F)c1cccc(S(N)(=O)=O)c1` (configuration not stated), the cytotoxicity at 10 µM was -4.34%.

As to `O=C(O)c1ccc(CC2CCN(Cc3ccc(-c4cc[nH]n4)o3)C2)cc1` (configuration not stated), the cytotoxicity at 10 µM came out at 6.37%.

Regarding `Cc1cnc(N2CCC3(CC2)CC(NC(=O)N(C)C)CO3)nc1` (configuration not stated), the cytotoxicity at 10 µM turned out to be 6.31%.

As to `O=C(NC[C@H]1OC[C@@H]2CCN(Cc3ccco3)C[C@@H]21)c1ccsc1`, the cytotoxicity at 10 µM was -18.3%.

Turning to `CCc1nnc(CN2CC(n3cccn3)C2)o1`, the cytotoxicity at 10 µM was -146%.

Take `COCc1noc(-c2ccc(N3CCCCC3CCCO)nc2)n1` (configuration not stated): the cytotoxicity at 10 µM is -3.31%.

For the compound `CCCN(CC)Cc1ccc(C(=O)NCC2COCCO2)c(=O)[nH]1` (configuration not stated), the cytotoxicity at 10 µM came out at 4.78%.

Turning to `CSc1nc2cc(C)n(CC(N)=O)c2c(=O)n1CC(C)C`, the cytotoxicity at 10 µM is -11.3%.

On to `COc1cc(C2CC(=O)c3c(O)cc(O)cc3O2)ccc1O` (configuration not stated), for which the cytotoxicity at 10 µM is -0.537%.

With `COCCN(Cc1sccc1C)Cc1nccn1CCOC`, the cytotoxicity at 10 µM came to 2.33%.

For `O=C(CCCOCc1ccccc1)N1CCCC(n2cncn2)C1` (configuration not stated), the cytotoxicity at 10 µM is -17.5%.

Consider `COCc1nc2cc3c(cc2c(=O)o1)OCCCO3`, for which the cytotoxicity at 10 µM was found to be 1.19%.

As to `CC(C(=O)Nc1cccc(Cl)c1SC(F)F)S(C)(=O)=O` (configuration not stated), the cytotoxicity at 10 µM worked out at 0.685%.

Take `CN(C)CCN(Cc1ccc(C#N)cc1)C(=O)c1ccn(C)c(=O)c1`: the cytotoxicity at 10 µM turned out to be 16.8%.

Take `CC(C)C1=NOC2(CCN(C(=O)C3CCCC3)CC2)C1`: the cytotoxicity at 10 µM came to 6.69%.

For the compound `Cc1cccc(C2CCCCCN2Cc2cn(C)nc2C)c1` (configuration not stated), the cytotoxicity at 10 µM was -1.17%.

Consider `O=C(Cc1ccsc1)N1CCN(CC2CC2)c2ncccc2C1`, for which the cytotoxicity at 10 µM is -101%.

On to `Cn1cc(CN2C[C@H](N3CCOCC3)[C@@H]3OCCC[C@@H]32)cn1`, for which the cytotoxicity at 10 µM worked out at 5.02%.

Regarding `Cn1c(C2CCCN2C(=O)CN2CSCC2=O)nc2ccccc21` (configuration not stated), the cytotoxicity at 10 µM amounted to 7.81%.

For the compound `Cc1cnc(N2CCCOC(CN3CCCCC3)C2)nc1` (configuration not stated), the cytotoxicity at 10 µM is -3.54%.

Take `CCOc1nc2cccnc2n(CC(=O)NCCOC)c1=O`: the cytotoxicity at 10 µM was -7.84%.

On to `Cc1nn(CC(C)C)c(C)c1CC(=O)N1CCCC(NS(C)(=O)=O)C1` (configuration not stated), for which the cytotoxicity at 10 µM was 6.29%.

Turning to `Cc1ccc2c(n1)N(CC(C)C)CCN(S(C)(=O)=O)C2`, the cytotoxicity at 10 µM was -65.7%.

Regarding `Cc1cc2n(n1)CC(CNCc1ccccc1Cn1cccn1)CN2` (configuration not stated), the cytotoxicity at 10 µM is -13.3%.

As to `O=C(Nc1cccc(OCc2cccc(F)c2)c1)C1COCCO1` (configuration not stated), the cytotoxicity at 10 µM came out at 8.06%.

Turning to `COC(C)(C)CNC(=O)N1CCC(n2ccc(C(F)(F)F)n2)CC1`, the cytotoxicity at 10 µM is -2.41%.

On to `COCCN1CCC2(CCC(=O)N2Cc2csc(C)n2)CC1`, for which the cytotoxicity at 10 µM amounted to 2.22%.

In the case of `CCN(CC1CCOC1)C(=O)Nc1ccc(OCC(F)(F)F)nc1` (configuration not stated), the cytotoxicity at 10 µM was -11.3%.

In the case of `Cc1noc(C(C)N(C)CC(=O)NCCc2ccc(Cl)cc2)n1` (configuration not stated), the cytotoxicity at 10 µM came out at 10.3%.

As to `O=C(CN1C(=O)CCC1=O)N1CCC(CSCc2ccco2)CC1`, the cytotoxicity at 10 µM is -8%.

The record behind these values is ChEMBL document CHEMBL4513216, “Probing the Open Global Health Chemical Diversity Library for Multistage-Active Starting Points for Next-Generation Antimalarials” (ACS Infect Dis, 2020).
